≈ marks a conversion by molar mass, not a printed value.
Tested on: HDFn cells
Assay: PrestoBlue cell viability assay, HDFn
Format: cell-based
Details: Homo sapiens, 96 h, read-out: IC50 (half maximal inhibitory concentration), HDFn
In short: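 HDFn cells grown in DMEM with 10% FBS and 1X antibiotic-antimycotic (37°C, 5% CO2); seeded at 1×10^4 viable cells/well and attached overnight. Test compound (DMSO stock, 0.1% final DMSO) added in two-fold dilutions, 50–0.39 µg/mL final, for 4 days. PrestoBlue 2 h; absorbance 570 nm normalized to 600 nm. Untreated, Zeocin and media-only background wells. Triplicates; IC50 from dose-response curves.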

| Compound | IC50 [µg/mL] |
| --- | --- |
| CC1(C)CC[C@]2(C(=O)O)CC[C@]3(C)C(=CC[C@@H]4[C@@]5(C)CC[C@H](O)C(C)(C)[C@@H]5CC[C@]43C)[C@@H]2C1 [Compound 2, oleanolic acid] | 29.5 (≈ 64.6 µM) |
| CC(C)=CCC/C(C)=C/CC/C(C)=C/CC/C=C(\C)CC/C=C(\C)CCC=C(C)C [Compound 3, squalene] | 0.1 (≈ 0.243 µM) |

From publication PMC5855380 (Pharmacognosy Research, 2018)
